ChEMBL document CHEMBL3596149, “Thermodynamics and kinetic studies in the binding interaction of cyclic naphthalene diimide derivatives with double stranded DNAs” (Bioorg Med Chem, 2015)
Active and inactive are the calls of the source. No cut-off for these calls is given here.

How the values were obtained:
[1] = Binding affinity to poly[d(G-C)]2 DNA (unknown origin) assessed as hypochromicity by UV-vis titration method
Summary of the method: (§1)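 Titration was the same as the UV-vis binding titration: 6.7 µM ligand, 10 mM MES pH 6.25, 100 mM NaCl, 1 mM EDTA, 25°C. Hypochromicity was calculated as H% = (A383 free − A383 bound)/A383 free × 100.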

Nucleic Acid = assay: Induction of DNA intercalation of pUC19 DNA assessed as compound level causing DNA re-supercoiling in presence of topoisomerase-1 incubated for 1 hr at 37 degC by electrophoresis method; format: nucleic-acid assay; conditions: Escherichia coli
Summary of the method: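 pUC19 (0.25 µg) was preincubated with 5 U topoisomerase I for 5 min at 37°C. Reaction buffer was 35 mM Tris-HCl pH 8.0, 72 mM KCl, 5 mM MgCl2, 5 mM DTT, 5 mM spermidine and 0.1% BSA. Ligand (2.0–50 µM) was then added for 1 h at 37°C. After SDS/proteinase K treatment, extraction and ethanol precipitation, DNA was run on 1% agarose in TAE (18 V, 3.5 h) and GelStar-stained.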

Calf thymus DNA [2] = assay: Binding affinity to calf thymus DNA assessed as association constant by stopped flow kinetics assay; format: nucleic-acid assay; conditions: Bos taurus
Summary of the method: (§2)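 Ligand was mixed with DNA in a stopped-flow instrument, in 10 mM MES pH 6.25 with 0.1 M NaCl and 1 mM EDTA. Ligand to DNA base-pair ratio was 1:10. Absorbance was followed at the ligand maximum (383 nm). Traces were fitted to a single exponential, and apparent rate constants were plotted against DNA concentration.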

[3] = Selectivity index, ratio of binding constant K for poly[d(A-T)]2 DNA (unknown origin) to binding constant K for poly[d(G-C)]2 DNA (unknown origin)
Summary of the method: (§3)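 The ratio uses binding constants from UV-vis Scatchard/McGhee–von Hippel titrations. Conditions were 6.7 µM ligand, 25°C, 10 mM MES pH 6.25, 100 mM NaCl, 1 mM EDTA.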

Calf thymus DNA [4] = assay: Binding affinity to calf thymus DNA assessed as change in free energy at 25 degC by thermodynamics analysis; format: nucleic-acid assay; conditions: Bos taurus
Summary of the method: (§4)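 Binding constants for CT-DNA were obtained by UV-vis titration at 20–27.5°C in 10 mM MES pH 6.25 with 0.1 M NaCl and 1 mM EDTA. ΔH and ΔS were taken from a van't Hoff plot of lnK vs 1/T. ΔG at 25°C came from the Gibbs equation.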

Calf thymus DNA [5] = assay: Binding affinity to calf thymus DNA assessed as change in enthalpy by thermodynamics analysis; format: nucleic-acid assay; conditions: Bos taurus; summary of the method: as §4
Calf thymus DNA [6] = assay: Binding affinity to calf thymus DNA assessed as dissociation constant by stopped flow kinetics assay; format: nucleic-acid assay, Bos taurus
Summary of the method: (§5)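 Dissociation was SDS-driven and measured by stopped-flow. Equal volumes of 1% SDS and ligand–DNA complex (ligand:bp 1:10) were mixed rapidly. Buffer was 10 mM MES pH 6.25 with 100 mM NaCl and 1 mM EDTA. Absorbance was recorded over time, and k_d was obtained by nonlinear fitting of the trace.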

[7] = Binding affinity to poly[d(A-T)]2 DNA (unknown origin) assessed as association constant by stopped flow kinetics assay; summary of the method: as §2
Calf thymus DNA [8] = assay: Binding affinity to calf thymus DNA assessed as change in entropy by thermodynamics analysis; format: nucleic-acid assay; conditions: Bos taurus; summary of the method: as §4
[9] = Selectivity index, ratio of binding constant K for calf thymus DNA to binding constant K for poly[d(G-C)]2 DNA (unknown origin); summary of the method: as §3
[10] = Binding affinity to poly[d(G-C)]2 DNA (unknown origin) assessed as dissociation constant by stopped flow kinetics assay; summary of the method: as §5
Calf thymus DNA [11] = assay: Binding affinity to calf thymus DNA assessed as delta(logK)/delta(log[Na+]) ratio at 0.05 to 0.125 M NaCl by UV-vis titration method; format: nucleic-acid assay; conditions: Bos taurus
Summary of the method: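 Binding constants for CT-DNA were measured by UV-vis Scatchard titration in 10 mM MES pH 6.25 with 1 mM EDTA at varied NaCl. The ratio is the slope of log K plotted against −log[Na+].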

[12] = Binding affinity to poly[d(A-T)]2 DNA (unknown origin) assessed as hypochromicity by UV-vis titration method; summary of the method: as §1
Calf thymus DNA [13] = assay: Binding affinity to calf thymus DNA assessed as hypochromicity by UV-vis titration method; format: nucleic-acid assay; conditions: Bos taurus; summary of the method: as §1
[14] = Binding affinity to poly[d(G-C)]2 DNA (unknown origin) assessed as association constant by stopped flow kinetics assay; summary of the method: as §2
[15] = Binding affinity to poly[d(A-T)]2 DNA (unknown origin) assessed as dissociation constant by stopped flow kinetics assay; summary of the method: as §5
Calf thymus DNA [16] = assay: Binding affinity to calf thymus DNA assessed as increase in positive and negative CD bands at 5 to 50 uM at 25 degC by CD spectroscopy; format: nucleic-acid assay; conditions: Bos taurus
Summary of the method: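 Ligand at 5–50 µM was added to 100 µM/bp CT-DNA in 10 mM MES pH 6.25 with 100 mM NaCl and 1 mM EDTA, at 25°C. CD spectra were recorded, including the induced CD region at 320–400 nm.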

Row | Activity [1] [%] | Activity (Nucleic Acid) [µM] | K (Calf thymus DNA [2]) [M⁻¹ s⁻¹] | Selectivity Index [3] | deltaG (Calf thymus DNA [4]) [kcal/mol] | deltaH (Calf thymus DNA [5]) [kcal/mol] | K [7] [M⁻¹ s⁻¹] | deltaS (Calf thymus DNA [8]) [kcal/mol] | Selectivity Index [9] | Kd [10] [s⁻¹] | Ratio (Calf thymus DNA [11]) | Activity [12] [%] | Activity (Calf thymus DNA [13]) [%] | K [14] [M⁻¹ s⁻¹] | Kd [15] [s⁻¹] | Activity (Calf thymus DNA [16]) | SMILES | Kd (Calf thymus DNA [6]) [s⁻¹]
1 | 61 | 2 | 60000 | 9 | -8 | 7.8 | 120000 | 0.053 | 9 | 0.003 | 0.72 | 47 | 60 | 34000 | 0.15 | – | O=C1NCCCN2CCN(CCCN3C(=O)c4ccc5c6c(ccc(c46)C3=O)C(=O)N(CCCN3CCN(CCCNC(=O)c4ccc1cc4)CC3)C5=O)CC2 | 0.1
2 | 61 | – | 120000 | – | -7.6 | -6.7 | 260000 | 0.003 | – | 0.3 | 0.83 | 60 | 62 | 84000 | 2.6 | – | CN(C)CCCN1C(=O)c2ccc3c4c(ccc(c24)C1=O)C(=O)N(CCCN(C)C)C3=O | 1.1
3 | 61 | 10 | 120000 | – | -7 | 9.2 | 32000 | 0.054 | – | 1 | 0.74 | 49 | 60 | 26000 | 4.2 | Active | CN1CCCNC(=O)c2ccc(cc2)C(=O)NCCCN(C)CCCN2C(=O)c3ccc4c5c(ccc(c35)C2=O)C(=O)N(CCC1)C4=O | 1.1
